This is a sample that favours compounds with a hit; in the whole collection about 4.8% have one here.
APP transl inh – inhibitors of APP translation via 5'UTR reporter, primary screen, APP 5'UTR luciferase, SH-SY5Y cells; SH-SY5Y APP 5'UTR-luciferase reporter, luminescence; inhibition, % at 2 µM; 190,000 compounds, 0.82% hits; AID 1285, 2008;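 active = inhibition above a set limit, derived from the sample mean plus 3 SD, cut at about 45% in these data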
STAT1 act – STAT1 signaling activators, primary screen, cell-based, HTS, luciferase reporter. NIH 3T3 STAT1-luciferase reporter, IFN-gamma, luminescence; 100% = IFN-gamma alone, no compound. activation (% of control), % at 5.5 µM. 200,000 compounds, 2.6% hits;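 active = activation above the screen-wide mean activation plus 3 SD, cut at about 130% in these data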;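 also: raw ratio to IFN-gamma control signal so 100% means no change and 0% no light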
APP 5'UTR act – activators of APP 5'UTR luciferase reporter, primary screen, SH-SY5Y cells; 190,000 compounds, 1% hits; SH-SY5Y APP 5'UTR luciferase reporter, luminescence; zero percent = DMSO vehicle wells; activation, % at 2 µM;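 active = activation above a set limit, based on mean plus 3 SD of controls, cut at about 140% in these data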
FLuc inh counter – firefly luciferase enzyme inhibitors, primary screen, artefact control for luciferase-based inhibitor screens, biochemical, luminescence, ATPLite; 200,000 compounds, 1.5% hits; Luciferin 4-monooxygenase (Photinus pyralis), P08659; inhibition, % at 10 µM; 10 min;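 active = inhibition above about 50% when tested at 10 µM, limit read from the data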
Target sequence (P08659 whole entry, looked up): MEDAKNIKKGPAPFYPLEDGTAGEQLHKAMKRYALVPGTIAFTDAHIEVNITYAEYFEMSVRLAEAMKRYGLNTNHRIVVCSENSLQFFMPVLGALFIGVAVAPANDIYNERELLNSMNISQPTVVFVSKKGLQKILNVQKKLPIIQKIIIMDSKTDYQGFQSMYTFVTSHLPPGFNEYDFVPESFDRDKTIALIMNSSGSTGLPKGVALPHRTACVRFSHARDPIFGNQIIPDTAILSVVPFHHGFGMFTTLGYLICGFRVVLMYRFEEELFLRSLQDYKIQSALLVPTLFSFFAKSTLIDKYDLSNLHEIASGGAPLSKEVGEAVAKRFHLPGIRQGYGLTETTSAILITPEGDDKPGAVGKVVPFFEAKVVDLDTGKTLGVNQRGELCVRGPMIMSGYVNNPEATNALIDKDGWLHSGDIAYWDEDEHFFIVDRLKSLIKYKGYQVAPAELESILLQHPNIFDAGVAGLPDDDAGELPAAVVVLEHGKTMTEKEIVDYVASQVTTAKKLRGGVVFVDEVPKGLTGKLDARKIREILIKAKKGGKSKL
NF-kB expr up – activators of NF-kB expression in neurons, primary screen, cell-based, HTS. fold change at 12.5 µM. 190,000 compounds, 1.6% hits. human neuronal cells, NF-kB reporter expression; stronger effect = higher value; in the data active = fold change above about 3.3
FLuc stim CS – FLuc activators, initial screening, artefact control for FLuc-dependent activation tests, biochemical, ATPlite luminescence | Luciferin 4-monooxygenase (Photinus pyralis), P08659 | ATPlite luciferase biochemical, 10 min; 0 = ATP-free wells, 1 = DMSO control | activation factor at 10 µM | 200,000 tested, under 10 active;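 active = luciferase activation factor, scaled between plate controls, of at least 2 with compound at 10 µM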
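Material: Luciferase/luciferin reagent mix | Doses: Test compounds dosed from 2 mM stocks in 100% DMSO | Timing: 10 min incubation after luciferase reagent addition, room temperature | Measured by: Luminescence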
An asterisk follows results filed as active.

Results for COc1cc(C=O)ccc1OCCCOc1ccc([N+](=O)[O-])cc1 ?
APP transl inh: 15; STAT1 act: 95; APP 5'UTR act: -15; FLuc inh counter: -4; NF-kB expr up: 0.89; FLuc stim CS: 1

What do the screens show for `O=C(N/N=C/C=C\c1ccccc1[N+](=O)[O-])c1cccs1`?
APP transl inh: -1; STAT1 act: 101; APP 5'UTR act: 1; FLuc inh counter: 8; NF-kB expr up: 5.2*; FLuc stim CS: 0.9

How did O=C(O)c1cc(-c2c[nH]c3ccccc23)nc2ccc3ccccc3c12 do in these assays?
APP transl inh: -11; STAT1 act: 89; APP 5'UTR act: 11; FLuc inh counter: 80*; NF-kB expr up: 1.2; FLuc stim CS: 0.2

Results for CCOc1cc(/C=N/Nc2cccc(C(=O)O)c2)ccc1OCC(=O)N1CCCCC1 ?
APP transl inh: -31; STAT1 act: 94; APP 5'UTR act: 31; FLuc inh counter: 1; NF-kB expr up: 1.6; FLuc stim CS: 1

How did CC(=O)NCCN=Cc1sc2ccccc2c1O do in these assays?
APP transl inh: -16; STAT1 act: 110; APP 5'UTR act: 16; FLuc inh counter: -2; NF-kB expr up: 1.1; FLuc stim CS: 1

Results for CC1CCN(C(=O)COC(=O)c2n[nH]c3ccccc23)CC1 ?
APP transl inh: -67; STAT1 act: 125; APP 5'UTR act: 67; FLuc inh counter: 55*; NF-kB expr up: 2.5; FLuc stim CS: 0.5

What do the screens show for `OC1CCC(NC(=S)Nc2ccc(SC(F)F)cc2)CC1` (configuration not stated)?
APP transl inh: -46; STAT1 act: 129*; APP 5'UTR act: 46; FLuc inh counter: 20; NF-kB expr up: 0.87; FLuc stim CS: 0.8

How did O=C(c1c[nH]c(C(=O)N2CCN(c3ccccc3F)CC2)c1)c1cccc(Cl)c1Cl do in these assays?
APP transl inh: 57*; STAT1 act: 96; APP 5'UTR act: -57; FLuc inh counter: -7; NF-kB expr up: 0.68; FLuc stim CS: 1.1

What do the screens show for `O=C(COc1cccc2cccnc12)Nc1ccccc1N1CCOCC1`?
APP transl inh: -16; STAT1 act: 82; APP 5'UTR act: 15; FLuc inh counter: 0; NF-kB expr up: 0.87; FLuc stim CS: 1

How did O=C(COc1ccccc1)Nc1ccc(Cl)cc1Cl do in these assays?
APP transl inh: -114; STAT1 act: 134*; APP 5'UTR act: 114; FLuc inh counter: 50*; NF-kB expr up: 3.5*; FLuc stim CS: 0.5

Results for Cn1c(SCc2ccccc2Cl)nc2ccccc21 ?
APP transl inh: -114; STAT1 act: 141*; APP 5'UTR act: 114; FLuc inh counter: 29; NF-kB expr up: 1.1; FLuc stim CS: 0.7

How did O=C(c1ccco1)N1CCN(c2ncnc3c(-c4ccccc4)nsc23)CC1 do in these assays?
APP transl inh: -58; STAT1 act: 129*; APP 5'UTR act: 58; FLuc inh counter: -3; NF-kB expr up: 1.8; FLuc stim CS: 1

What do the screens show for `O=C(NC1CCCCCC1)C(=S)NC1CCCCC1`?
APP transl inh: -98; STAT1 act: 118; APP 5'UTR act: 98; FLuc inh counter: 1; NF-kB expr up: 1.6; FLuc stim CS: 1

Results for O=C1c2cccc3c([N+](=O)[O-])ccc(c23)C(=O)N1Cc1cccnc1 ?
APP transl inh: 82*; STAT1 act: 106; APP 5'UTR act: -82; FLuc inh counter: -5; NF-kB expr up: 3.8*; FLuc stim CS: 1.1

Results for O=C(Nc1ccc(Cl)cn1)c1ccc(-c2cc(Cl)ccc2Cl)o1 ?
APP transl inh: 20; STAT1 act: 105; APP 5'UTR act: -20; FLuc inh counter: -7; NF-kB expr up: 1.2; FLuc stim CS: 1.1

What do the screens show for `CCCNC(=O)c1noc2c1CCc1cc(OC)ccc1-2`?
APP transl inh: -160; STAT1 act: 110; APP 5'UTR act: 160*; FLuc inh counter: 78*; NF-kB expr up: 6.1*; FLuc stim CS: 0.2

What do the screens show for `CC(C)C(=O)NNC(=O)CSc1nnnn1C(C)C`?
APP transl inh: 10; STAT1 act: 98; APP 5'UTR act: -10; FLuc inh counter: -9; NF-kB expr up: 1.1; FLuc stim CS: 1.1

Results for O=C(Nc1ccc(NC(=O)c2ccco2)nc1)c1cccnc1 ?
APP transl inh: -79; STAT1 act: 134*; APP 5'UTR act: 79; FLuc inh counter: 62*; NF-kB expr up: 2.4; FLuc stim CS: 0.4

What do the screens show for `CNC(=O)COC(=O)c1ccccc1C(=O)c1ccc(Cl)c([N+](=O)[O-])c1`?
APP transl inh: 54*; STAT1 act: 74; APP 5'UTR act: -55; FLuc inh counter: -1; NF-kB expr up: 0.79; FLuc stim CS: 1

How did COC(=O)c1ccccc1N/C=C/C(=O)c1ccc(Br)cc1 do in these assays?
APP transl inh: -25; STAT1 act: 123; APP 5'UTR act: 25; FLuc inh counter: 1; NF-kB expr up: 1.9; FLuc stim CS: 1

Results for COc1ccc(C(C)=O)cc1COc1nc(C)nc2ccccc12 ?
APP transl inh: 1; STAT1 act: 95; APP 5'UTR act: -1; FLuc inh counter: -6; NF-kB expr up: 1.1; FLuc stim CS: 1.1

Results for N/C(=N\OC(=O)c1cccnc1)c1ccc(Cl)cc1Cl ?
APP transl inh: -24; STAT1 act: 128; APP 5'UTR act: 24; FLuc inh counter: 6; NF-kB expr up: 1.1; FLuc stim CS: 0.9

How did CCOc1ccccc1C(=O)N[C@H](C(=O)Nc1cc(S(=O)(=O)N(C)C)ccc1OC)C(C)C do in these assays?
APP transl inh: -10; STAT1 act: 101; APP 5'UTR act: 10; FLuc inh counter: -5; NF-kB expr up: 0.91; FLuc stim CS: 1

What do the screens show for `COCCNC(=O)C(OC(=O)C1=Cc2ccccc2OC1)C(C)C` (configuration not stated)?
APP transl inh: -6; STAT1 act: 102; APP 5'UTR act: 6; FLuc inh counter: -1; NF-kB expr up: 0.87; FLuc stim CS: 1

Results for Cc1cccc(NC(=S)N=Nc2c(O)n(C)c3ccc(S(=O)(=O)N4CCOCC4)cc23)c1 ?
APP transl inh: 66*; STAT1 act: 108; APP 5'UTR act: -66; FLuc inh counter: -4; NF-kB expr up: 0.83; FLuc stim CS: 1

Results for O=[N+]([O-])c1cccnc1NCCNc1ncc(C(F)(F)F)cc1Cl ?
APP transl inh: -86; STAT1 act: 137*; APP 5'UTR act: 86; FLuc inh counter: -3; NF-kB expr up: 3.2; FLuc stim CS: 1

What do the screens show for `COc1ccccc1NC(=O)N1CCC(c2nc3cc(C)c(C)cc3[nH]2)CC1`?
APP transl inh: 58*; STAT1 act: 108; APP 5'UTR act: -58; FLuc inh counter: 30; NF-kB expr up: 2.6; FLuc stim CS: 0.7

Bioassay records deposited in PubChem by several laboratories.
